Source: ChEMBL document CHEMBL4808165, “Design of Thioether Cyclic Peptide Scaffolds with Passive Permeability and Oral Exposure” (J Med Chem, 2021)
In brackets after ≈: the same amount, converted by molar mass. Positions of bridges follow the written chain, without caps; N, C: chain ends. Non-standard residues stand in square brackets, D forms with d. Residues, ends and D or L forms follow the SMILES beside them. NMeF = CN[C@@H](Cc1ccccc1)C(=O)O; NMeNle = CCCC[C@H](NC)C(=O)O; Nle = CCCC[C@H](N)C(=O)O

Key:
[1] = Clearance in Sprague-Dawley rat at 5 mg/kg, po or 0.5 mg/kg, iv measured up to 24 hrs by HPLC-MS/MS analysis; assay type: ADME, organism-based; details: in vivo
Procedure, shortened: (§1)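 Rat dosing in PEG300:20% Solutol/PBS (10:25:65). IV into a jugular cannula at 0.5 mg/kg (1 mg/kg for some analogues), 1 mL/kg. PO by gavage at 5 mg/kg from a 0.5 mg/mL solution. Blood drawn via jugular cannula at 5 min (IV only), 15 min, 0.5, 1, 2, 4, 7 and 24 h. Plasma analysed by HPLC-MS/MS. Parameters from noncompartmental analysis.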

[2] = Half life in Sprague-Dawley rat at 5 mg/kg, po or 0.5 mg/kg, iv measured up to 24 hrs by HPLC-MS/MS analysis; assay type: ADME, organism-based; details: in vivo; procedure, shortened: as §1
[3] = 1-Octanol/phosphate buffered-saline distribution coefficient, logD of compound at pH 7.4 measured after 4 hrs by LC-MS analysis; assay type: physicochemical
Procedure, shortened: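 PBS pH 7.4 and 1-octanol, each pre-saturated with the other. 10 mM DMSO stock, dispensed with an internal reference compound in triplicate and dried. Residue shaken in octanol plus buffer for at least 4 h, then centrifuged to separate phases. Both phases quantified by LC-MS/MS. Log D taken from the phase peak-area ratio, normalised to internal standard.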

[4] = Aqueous solubility of the compound at pH 6.8; assay type: physicochemical; details: buffer
Procedure, shortened: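 Thermodynamic (equilibrium) solubility. 10 mM DMSO stock dried down, then pH 6.8 phosphate buffer added to a target of 1 mM. Shaken at 1350 rpm at ambient temperature for 16–24 h. Supernatant centrifuged twice, diluted 200-fold and quantified by RapidFire-MS/MS against a 4-point calibration curve.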

[5] = Oral bioavailability in Sprague-Dawley rat at 5 mg/kg measured up to 24 hrs by HPLC-MS/MS analysis; assay type: ADME, organism-based; details: in vivo; procedure, shortened: as §1
[6] = Clearance in Sprague-Dawley rat liver microsomes measured up to 30 mins in presence of NADPH by HPLC-MS/MS analysis; assay type: ADME, Microsome; details: read-out: CLH
[7] = Apparent permeability across apical to basolateral membrane in MDCKII-LE cells measured after 120 mins by RapidFire-MS analysis; assay type: ADME, cell-based, Canis lupus familiaris; details: dog, MDCK
Procedure, shortened: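 MDCK-LE (low efflux) cells seeded at about 265,000 cells/cm² on Transwells and cultured 4 days. Apical-to-basal transport run in triplicate at 10 μM in HBSS/10 mM HEPES pH 7.4 with 0.02% BSA, 120 min at 37 °C without shaking. Bestatin used as integrity marker. Donor and acceptor quantified by MS against glyburide internal standard. Papp and % recovery calculated.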

[8] = Clearance in human liver microsomes measured up to 30 mins in presence of NADPH by HPLC-MS/MS analysis; assay type: ADME, Microsome; details: read-out: CLH
Procedure, shortened: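 Human liver microsomes at 1.25 mg/mL protein in phosphate buffer pH 7.4. Test article at 10 μM, shaken at 37 °C. Reaction started with 2 mM NADPH/4 mM MgCl₂. Aliquots taken at 0, 5, 15 and 30 min and quenched with acetonitrile containing glibenclamide. Parent remaining measured by LC-MS/MS. Elimination rate constant converted to in vitro clearance.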

[9] = AUC in Sprague-Dawley rat systemic circulation at 5 mg/kg, po or 0.5 mg/kg, iv measured up to 24 hrs by HPLC-MS/MS analysis; assay type: ADME, organism-based; design: dose 5 mg/kg, time <=24; procedure, shortened: as §1
[10] = Cmax in Sprague-Dawley rat systemic circulation at 5 mg/kg, po or 0.5 mg/kg, iv measured up to 24 hrs by HPLC-MS/MS analysis; assay type: ADME, organism-based; design: dose 5 mg/kg, time <=24; procedure, shortened: as §1
[11] = Volume of distribution at steady state in Sprague-Dawley rat at 5 mg/kg, po or 0.5 mg/kg, iv measured up to 24 hrs by HPLC-MS/MS analysis; assay type: ADME, organism-based; details: in vivo, read-out: Vdss; procedure, shortened: as §1
[12] = Cmax in Sprague-Dawley rat hepatic portal vein circulation at 5 mg/kg, po or 0.5 mg/kg, iv measured up to 24 hrs by HPLC-MS/MS analysis; assay type: ADME, organism-based; design: dose 5 mg/kg, time <=24
[13] = AUC in Sprague-Dawley rat hepatic portal vein circulation at 5 mg/kg, po or 0.5 mg/kg, iv measured up to 24 hrs by HPLC-MS/MS analysis; assay type: ADME, organism-based; design: dose 5 mg/kg, time <=24

clearance [1] | half-life [2] | logD at 4 h [3] | solubility [4] | bioavailability [5] | microsomal CLint [6] | Papp A→B at 2 h [7] | microsomal CLint [8] | AUC at 24 h [9] | Cmax [10] | Vd [11] | Cmax [12] | AUC at 24 h [13] | Compound
702 mL/min/kg | 18 min | 3.6 | < 4 µM | < 1% | ≥ 350 µL/min/mg | 0.6 ×10⁻⁶ cm/s | ≥ 350 µL/min/mg | – | – | – | – | – | CCCC[C@@H]1NC(=O)[C@H](Cc2ccccc2)NC(=O)CSC[C@H](C(=O)NC)NC(=O)[C@H](CCCC)NC(=O)[C@H](CCCC)NC(=O)[C@H](CCCC)NC1=O
12 mL/min/kg | – | 6.1 | < 4 µM | 17% | ≥ 120 µL/min/mg | < 0.35 ×10⁻⁶ cm/s | ≥ 120 µL/min/mg | 1.08 µM·h | 436 nM | – | – | – | CCCC[C@@H]1NC(=O)[C@H](Cc2ccccc2)NC(=O)CSC[C@@H](C(=O)NC)NC(=O)[C@H](CCCC)N(C)C(=O)[C@H](CCCC)N(C)C(=O)[C@H](CCCC)N(C)C(=O)[C@H](CCCC)NC(=O)[C@H](CCCC)N(C)C1=O ({CH2CO}-F[Nle][NMeNle][Nle][NMeNle][NMeNle][NMeNle]C-NHMe; thioether N-8)
106 mL/min/kg | 42 min | 4.7 | 9 µM (≈ 8.09 µg/mL) | 1% | ≥ 480 µL/min/mg | 0.8 ×10⁻⁶ cm/s | ≥ 480 µL/min/mg | 0.01 µM·h | 18 nM | 4.4 L/kg | – | – | CCCC[C@@H]1NC(=O)[C@H](CCCC)NC(=O)[C@H](CCCC)N(C)C(=O)[C@@H]2CCCN2C(=O)[C@H](CCCC)N(C)C(=O)[C@H](Cc2ccccc2)NC(=O)CSC[C@@H](C(=O)NC)NC1=O ({CH2CO}-F[NMeNle]P[NMeNle][Nle][Nle]C-NHMe; thioether N-7)
– | – | 3.6 | 5 µM (≈ 3.87 µg/mL) | – | ≥ 350 µL/min/mg | 0.4 ×10⁻⁶ cm/s | ≥ 350 µL/min/mg | – | – | – | – | – | CCCC[C@@H]1NC(=O)[C@H](CCCC)NC(=O)[C@H](CCCC)NC(=O)[C@@H](Cc2ccccc2)NC(=O)CSC[C@H](C(=O)NC)NC(=O)[C@H](CCCC)NC1=O
– | – | 4.2 | 18 µM (≈ 14.4 µg/mL) | – | ≥ 350 µL/min/mg | 1.5 ×10⁻⁶ cm/s | ≥ 350 µL/min/mg | – | – | – | – | – | CCCC[C@@H]1NC(=O)[C@H](CCCC)N(C)C(=O)[C@H](CCCC)NC(=O)[C@H](CCCC)N(C)C(=O)[C@@H](Cc2ccccc2)NC(=O)CSC[C@H](C(=O)NC)NC1=O
35 mL/min/kg | 36 min | 4.8 | 9 µM (≈ 8.22 µg/mL) | 86% | ≥ 480 µL/min/mg | 6.4 ×10⁻⁶ cm/s | ≥ 480 µL/min/mg | 2.13 µM·h | 868 nM | 1.2 L/kg | – | – | CCCC[C@@H]1NC(=O)[C@H](CCCC)N(C)C(=O)[C@@H]2CCCN2C(=O)[C@H](CCCC)N(C)C(=O)[C@H](Cc2ccccc2)NC(=O)CSC[C@@H](C(=O)NC)NC(=O)[C@H](CCCC)N(C)C1=O ({CH2CO}-F[NMeNle]P[NMeNle][Nle][NMeNle]C-NHMe; thioether N-7)
33 mL/min/kg | – | 6 | < 4 µM | 54% | ≥ 120 µL/min/mg | < 0.35 ×10⁻⁶ cm/s | ≥ 120 µL/min/mg | 1.27 µM·h | 411 nM | – | – | – | CCCC[C@@H]1NC(=O)[C@H](CCCC)N(C)C(=O)[C@H](CCCC)NC(=O)[C@H](CCCC)N(C)C(=O)[C@H](CCCC)NC(=O)[C@H](CCCC)N(C)C(=O)[C@@H](Cc2ccccc2)NC(=O)CSC[C@@H](C(=O)NC)NC1=O
86 mL/min/kg | 54 min | 4.1 | 12 µM (≈ 9.79 µg/mL) | 20% | ≥ 350 µL/min/mg | 8 ×10⁻⁶ cm/s | ≥ 350 µL/min/mg | 0.258 µM·h | 114 nM | 2.1 L/kg | 140 nM | 0.173 µM·h | CCCC[C@@H]1NC(=O)[C@H](Cc2ccccc2)N(C)C(=O)CSC[C@H](C(=O)NC)N(C)C(=O)[C@H](CCCC)NC(=O)[C@H](CCCC)N(C)C(=O)[C@H](CCCC)NC1=O
19 mL/min/kg | 90 min | 4.9 | 9 µM (≈ 8.53 µg/mL) | 84% | ≥ 480 µL/min/mg | 2.3 ×10⁻⁶ cm/s | ≥ 480 µL/min/mg | 1.31 µM·h | 1950 nM | 1.1 L/kg | – | – | CCCC[C@@H]1NC(=O)[C@H](Cc2ccccc2)N(C)C(=O)[C@@H]2CCCN2C(=O)[C@H](CCCC)N(C)C(=O)[C@H](Cc2ccccc2)NC(=O)CSC[C@@H](C(=O)NC)NC(=O)[C@H](CCCC)N(C)C1=O ({CH2CO}-F[NMeNle]P[NMeF][Nle][NMeNle]C-NHMe; thioether N-7)
8.9 mL/min/kg | 228 min | 4.6 | 5 µM (≈ 4.01 µg/mL) | 19% | ≥ 350 µL/min/mg | 3.9 ×10⁻⁶ cm/s | ≥ 350 µL/min/mg | 2.29 µM·h | 1030 nM | 1 L/kg | 819 nM | 1.86 µM·h | CCCC[C@@H]1NC(=O)[C@H](Cc2ccccc2)NC(=O)CSC[C@H](C(=O)NC)NC(=O)[C@H](CCCC)N(C)C(=O)[C@H](CCCC)NC(=O)[C@H](CCCC)N(C)C1=O
72 mL/min/kg | 4.8 min | 3.7 | 9 µM (≈ 7.84 µg/mL) | < 1% | ≥ 480 µL/min/mg | 0.2 ×10⁻⁶ cm/s | ≥ 480 µL/min/mg | – | – | 0.2 L/kg | – | – | CCCC[C@@H]1NC(=O)[C@H](CCCC)NC(=O)[C@H]2CCCN2C(=O)[C@H](CCCC)NC(=O)[C@H](Cc2ccccc2)NC(=O)CSC[C@H](C(=O)NC)NC(=O)[C@H](CCCC)NC1=O
72 mL/min/kg | 18 min | 3.6 | 216 µM (≈ 173 µg/mL) | 6% | ≥ 350 µL/min/mg | 6.3 ×10⁻⁶ cm/s | ≥ 350 µL/min/mg | 0.092 µM·h | 152 nM | 1.3 L/kg | – | – | CCCC[C@@H]1NC(=O)[C@H](Cc2ccccc2)N(C)C(=O)CSC[C@H](C(=O)NC)N(C)C(=O)[C@H](CCCC)NC(=O)[C@H](CCCC)N(C)C(=O)C2CCCN2C1=O (stereo not given in full)
222 mL/min/kg | 12 min | 3.1 | 200 µM (≈ 152 µg/mL) | < 1% | ≥ 350 µL/min/mg | 0.6 ×10⁻⁶ cm/s | ≥ 350 µL/min/mg | 0.0006 µM·h | 1.7 nM | 2 L/kg | – | – | CCCC[C@@H]1NC(=O)C2CCCN2C(=O)[C@H](CCCC)NC(=O)[C@H](Cc2ccccc2)NC(=O)CSC[C@H](C(=O)NC)NC(=O)[C@H](CCCC)NC1=O (stereo not given in full)
28.4 mL/min/kg | – | 5.2 | < 4 µM | 13% | ≥ 120 µL/min/mg | < 0.35 ×10⁻⁶ cm/s | ≥ 120 µL/min/mg | 0.372 µM·h | 161 nM | – | – | – | CCCC[C@@H]1NC(=O)[C@H](CCCC)N(C)C(=O)[C@H](CCCC)NC(=O)[C@H](Cc2ccccc2)N(C)C(=O)[C@H]([C@@H](C)O)NC(=O)[C@H](CCCC)N(C)C(=O)[C@@H](Cc2ccccc2)NC(=O)CSC[C@@H](C(=O)NC)NC1=O
